Test results as given in ChEMBL document CHEMBL1149438, “Antimalarial activity of 4-(5-trifluoromethyl-1H-pyrazol-1-yl)-chloroquine analogues” (Bioorg Med Chem Lett, 2006).
Values after ≈ are worked out from the molar mass of the structure shown.

How the values were obtained:
Plasmodium berghei [1] = experiment: Growth inhibition of Plasmodium berghei in BALB/c mice (Mus musculus) at 15 mg/kg peroral dose; assay type: functional, NK65; set-up: scale not given: the % may be the effect or the level left; settings: route oral
Plasmodium berghei [2] = experiment: Growth inhibition of Plasmodium berghei infected BALB/c mice (Mus musculus) at 15 mg/kg subcutaneous dose; assay type: functional, NK65; set-up: scale not given: the % may be the effect or the level left
Plasmodium falciparum = experiment: Antimalarial activity against chloroquine-resistant Plasmodium falciparum W2 infected human erythrocytes; assay type: functional, organism-based
Outline: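 P. falciparum W2 (chloroquine-resistant) grown in human O+ erythrocytes, RPMI 1640 with 10% human plasma. Sorbitol-synchronized trophozoites plated at 2% parasitaemia, 2.5% haematocrit. Molecules dissolved in ethanol, serially diluted in hypoxanthine-free RPMI 1640, chloroquine reference run in parallel. Growth read by [³H]hypoxanthine incorporation. IC50 taken relative to drug-free control cultures.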

Plasmodium berghei [3] = experiment: Growth inhibition of Plasmodium berghei infected BALB/c mice (Mus musculus) at 20 mg/kg perorallydose; assay type: functional, NK65; set-up: scale not given: the % may be the effect or the level left; settings: route oral
Outline: (§1)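 Balb/c mice infected with blood-stage P. berghei, 6 per group, given 20 mg/kg orally or subcutaneously. Controls were untreated or saline-treated mice, plus mice given non-curative chloroquine. Blood smears were methanol-fixed and Giemsa-stained, and parasitaemia was counted in 1000 to 6000 erythrocytes. Percent reduction of parasite growth is relative to non-treated mice at day 7 post-inoculation.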

Plasmodium berghei [4] = experiment: Growth inhibition of Plasmodium berghei infected BALB/c mice (Mus musculus) at 20 mg/kg subcutaneous dose; assay type: functional, NK65; set-up: scale not given: the % may be the effect or the level left; outline: as §1

| Compound | IC50 (Plasmodium falciparum) [µg/mL] | further results |
| --- | --- | --- |
| CCN(CC)CCCC(C)Nc1ccnc2cc(Cl)ccc12 (stereo not given) [CHLOROQUINE] | – | Activity (Plasmodium berghei [1]): 53%; Activity (Plasmodium berghei [2]): 100% |
| O=[N+]([O-])c1ccc(C2=NN(c3ccnc4cc(Cl)ccc34)C(O)(C(F)(F)F)C2)cc1 (stereo not given) | 5.71 (≈ 13.1 µM) | – |
| OC1(C(F)(F)F)CC(c2ccc(-c3ccccc3)cc2)=NN1c1ccnc2cc(Cl)ccc12 (stereo not given) | 2.12 (≈ 4.53 µM) | – |
| FC(F)(F)c1cc(-c2ccccc2)nn1-c1ccnc2cc(Cl)ccc12 | 9.53 (≈ 25.5 µM) | – |
| OC1(C(F)(F)F)CC(c2ccc(Cl)cc2)=NN1c1ccnc2cc(Cl)ccc12 (stereo not given) | 1.69 (≈ 3.97 µM) | Activity (Plasmodium berghei [3]): 0%; Activity (Plasmodium berghei [4]): 47% |
| O=[N+]([O-])c1ccc(-c2cc(C(F)(F)F)n(-c3ccnc4cc(Cl)ccc34)n2)cc1 | > 50 | – |
| OC1(C(F)(F)F)CC(c2ccccc2)=NN1c1ccnc2cc(Cl)ccc12 (stereo not given) | 1.39 (≈ 3.55 µM) | Activity (Plasmodium berghei [3]): 0%; Activity (Plasmodium berghei [4]): 0% |
| Cc1ccc(C2=NN(c3ccnc4cc(Cl)ccc34)C(O)(C(F)(F)F)C2)cc1 (stereo not given) | 3.04 (≈ 7.49 µM) | – |
| Cc1ccc(-c2cc(C(F)(F)F)n(-c3ccnc4cc(Cl)ccc34)n2)cc1 | > 50 | – |
| FC(F)(F)c1cc(-c2ccc(Br)cc2)nn1-c1ccnc2cc(Cl)ccc12 | > 50 | – |
| OC1(C(F)(F)F)CC(c2ccc(Br)cc2)=NN1c1ccnc2cc(Cl)ccc12 (stereo not given) | 1.55 (≈ 3.29 µM) | Activity (Plasmodium berghei [3]): 0%; Activity (Plasmodium berghei [4]): 82% |
| FC(F)(F)c1cc(-c2ccc(Cl)cc2)nn1-c1ccnc2cc(Cl)ccc12 | > 50 | – |
| OC1(C(F)(F)F)CC(c2ccc(F)cc2)=NN1c1ccnc2cc(Cl)ccc12 (stereo not given) | 2.13 (≈ 5.2 µM) | – |
| COc1ccc(C2=NN(c3ccnc4cc(Cl)ccc34)C(O)(C(F)(F)F)C2)cc1 (stereo not given) | > 50 | – |
| FC(F)(F)c1cc(-c2ccc(-c3ccccc3)cc2)nn1-c1ccnc2cc(Cl)ccc12 | 18.5 (≈ 41.2 µM) | – |
| COc1ccc(-c2cc(C(F)(F)F)n(-c3ccnc4cc(Cl)ccc34)n2)cc1 | > 50 | – |
| Cc1cc(C(F)(F)F)n(-c2ccnc3cc(Cl)ccc23)n1 | 4.29 (≈ 13.8 µM) | – |
| Fc1ccc(-c2cc(C(F)(F)F)n(-c3ccnc4cc(Cl)ccc34)n2)cc1 | 27.6 (≈ 70.5 µM) | – |
